Measurements from different studies.
Lines come from different studies, so protocols differ.
Target: Myotonin-protein kinase (DMPK, Homo sapiens, UniProt Q09013)
Sequence (Q09013 1-629, as in one of the studies): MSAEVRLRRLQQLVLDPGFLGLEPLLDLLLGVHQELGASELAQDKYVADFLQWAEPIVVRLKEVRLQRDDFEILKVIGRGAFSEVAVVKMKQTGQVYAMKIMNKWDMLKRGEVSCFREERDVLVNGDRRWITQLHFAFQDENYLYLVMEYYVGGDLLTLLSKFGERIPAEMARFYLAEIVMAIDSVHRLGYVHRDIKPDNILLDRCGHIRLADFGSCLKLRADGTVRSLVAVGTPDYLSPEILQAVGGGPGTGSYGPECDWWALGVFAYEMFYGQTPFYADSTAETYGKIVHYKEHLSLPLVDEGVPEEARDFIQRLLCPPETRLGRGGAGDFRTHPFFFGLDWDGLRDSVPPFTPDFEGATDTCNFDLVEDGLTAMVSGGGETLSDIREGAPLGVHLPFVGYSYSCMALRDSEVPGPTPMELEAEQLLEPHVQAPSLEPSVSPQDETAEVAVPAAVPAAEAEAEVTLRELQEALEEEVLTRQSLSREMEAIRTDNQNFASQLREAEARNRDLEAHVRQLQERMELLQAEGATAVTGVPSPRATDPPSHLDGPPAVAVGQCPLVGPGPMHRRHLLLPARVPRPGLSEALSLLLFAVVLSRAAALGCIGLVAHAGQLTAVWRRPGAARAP

Nc1ncc2c(n1)-c1c([nH]c3ccc(C#CC4CC4)cc13)CCCC2  remaining binding (binding, competition with immobilised ligand; 1 µM): 82%
O=C(NCCCN1CCOCC1)c1ccc(Nc2ncc(Cl)c(-c3ccc(Cl)s3)n2)cc1  remaining binding (binding, competition with immobilised ligand; 1 µM): 100%
Cc1cnn2ncc(-c3ccnc(N(C)C)n3)c2c1  remaining binding (binding; 1 µM): 100%
C[C@H](c1cccc(C#N)c1)n1cc(Cl)cc(C(N)=O)c1=N  remaining binding (cell-free assay, competition with immobilised ligand; 1 µM): 100%
CN(CCCC(F)(F)F)c1nccc(-c2cnn3ncccc23)n1  remaining binding (binding; 1 µM): 80%
C[C@H](NC(=O)c1cnc2n1[C@](C)(Cc1ccc(C#N)cc1)C(=O)N2c1cc(Cl)c(F)c(Cl)c1)C(=O)NC1(c2ccccn2)CC1  remaining binding (cell-free assay, competition with immobilised ligand; 1 µM): 67%
Cc1cnc(Nc2ccc(C(=O)N3CCC(N4CCCC4)CC3)cc2)nc1-c1cc2ccccc2s1  remaining binding (binding, competition with immobilised ligand; 1 µM): 100%
N[C@@H]1CCN(c2nccc(-c3cnn4ncccc34)n2)C1  remaining binding (binding; 1 µM): 94%
COc1cnc(Nc2cccc(S(N)(=O)=O)c2)nc1N1CCN(c2ccccc2)C(=O)C1  remaining binding (binding, competition with immobilised ligand; 1 µM): 100%
CC1CCCN1c1nccc(-c2cnn3ncccc23)n1 (stereo not shown)  remaining binding (binding; 1 µM): 94%
CNCc1ccccc1-c1csc([C@H](C)Nc2nc(C)nc3cc(OC)c(OC)cc23)c1  remaining binding (cell-free assay, competition with immobilised ligand; 1 µM): 85%
C[C@H]1CCN(c2nccc(-c3cnn4ncccc34)n2)C1  remaining binding (binding; 1 µM): 100%
FC(F)(F)Oc1cccc(-c2cnc3ccc(-c4ccncc4)nn23)c1  remaining binding (cell-free assay, competition with immobilised ligand; 5 µM): 99%
CN(C)c1ncc(F)c(-c2cnn3ncccc23)n1  remaining binding (binding; 1 µM): 100%
CCC(=O)N[C@H]1CC[C@@H](C(=O)N(C)c2ccc(-c3nc4ccccc4o3)cc2)C1  remaining binding (cell-free assay, competition with immobilised ligand; 1 µM): 100%
O=C(Nc1c[nH]nc1C(=O)NC1CCNCC1)c1cc(F)cc(F)c1  remaining binding (binding, competition with immobilised ligand; 1 µM): 100%
CCS(=O)(=O)c1cc2cc(C[C@@](O)(CC(C)(C)c3ccc(F)cc3C(N)=O)C(F)(F)F)[nH]c2cn1  remaining binding (cell-free assay, competition with immobilised ligand; 1 µM): 85%
O=C(c1ccc(Nc2ncc(Cl)c(-c3cc4ccccc4s3)n2)cc1)N1CCC(N2CCCC2)CC1  remaining binding (binding, competition with immobilised ligand; 1 µM): 75%
O=C(NCCCC1CCCCC1)c1ccc(CNC(=O)c2cnn(-c3ccccc3)c2C(F)(F)F)cc1  remaining binding (cell-free assay, competition with immobilised ligand; 0.1 µM): 83%
CCN1CCN(Cc2ccc(C(=O)Nc3ccc(C)c(Oc4ccc5c(c4)CC(=O)N5)c3)cc2C(F)(F)F)CC1  remaining binding (binding, competition with immobilised ligand; 1 µM): 88%
CNC(=O)c1ccc(Nc2ncc(C(F)(F)F)c(NCc3nccnc3N(C)S(C)(=O)=O)n2)cc1  remaining binding (cell-free assay, competition with immobilised ligand; 0.1 µM): 16%
CNC(=O)[C@@H]1CC[C@@H](n2c(-c3ccc4cnccc4c3)nc3ccc(C(=O)NCc4cccc(C(N)=O)c4)cc32)C1  remaining binding (binding, competition with immobilised ligand; 1 µM): 86%
